DDE Tn6 FP inh: DD(E)-Tn6 binding inhibition, primary FP screen; P02675; Fibrin DD(E) TRITC-Tn6 fluorescence polarization displacement; inhibition, % at 8.3 µM; 370,000 compounds, 0.21% hits;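 active = inhibition above a per-campaign cutoff: mean of compounds within control limits plus 3 SD, cut at about 15% in these data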;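 also: 0% = median of all compound wells on the plate and 100% = blocking peptide control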
DDE Tn7 FP inh: disrupts Tn7 cyclic peptide binding to fibrin D-Dimer-E complex | FP displacement of FITC-Tn7 peptide from fibrin DD(E); 0% = median of compound wells per plate | inhibition, % at 8.3 µM | 370,000 compounds, 0.13% hits | AID 720508;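 active = inhibition above the mean of compounds falling within the control limits plus 3 SD of them, cut at about 14% in these data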;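 also: 0% = plate median of compound wells and 100% = 10 µM Aha-Tn7 peptide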
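System: human fibrin DD(E); quantity: Fibrin-DD(E) at 2 µM final; also added: fluorescent Tn7 probe at 0.1 µM; compound dosing: single nominal test concentration of 8.3 µM per compound; schedule: 10 min preincubation, 3 h with tracer, room temperature; detection: fluorescence polarization of the labelled Tn7 tracer; repeats: one replicate per compound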
GRK2 aptamer HTS: inhibitors of human GRK2 displacing RNA aptamer | P25098 | bead flow cytometry, FAM-aptamer displacement from GRK2 | inhibition of aptamer binding, % at 10 µM | 330,000 compounds, 0.59% hits | AID 488847;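 active = inhibition of aptamer binding above 40%, roughly 3 SD of noise, on plates passing a quality check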;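 also: median bead fluorescence of bound FAM aptamer so fluorescent compounds give negative values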
Insulin prom up: MIN6 insulin promoter up-regulation; 190,000 compounds, 0.3% hits; MIN6 insulin promoter-GFP reporter, high-content imaging; hits give high values; AID 1625; z-score at 5 µM;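 active = z-score above 3 at 5 µM with at least 500 cells counted in the well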
ABCG2 block: human ABCG2 inhibition, ABCB1 as counter-screen; IgMXP3 cells, JC-1 efflux, flow cytometry; inhibition, % at 6.6 µM; AID 1325; Q9UNQ0; 190,000 compounds, 0.1% hits;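 active = inhibition above 80%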;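 also: 0% = DMSO and 100% = nicardipine control wells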
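Times: 10 min at 25 °C | Test system: Two drug-resistant human cell lines, ABCG2 and ABCB1 | Quantity: 3 million cells/mL final, two lines in 1:1 ratio | Signal: Flow cytometry, 530 nm JC-1 signal | Dosing: Compound at 6.6 µM | Controls: Nicardipine and DMSO wells | Reagent: JC-1 as fluorescent efflux pump substrate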
ABCB1 block: blocks JC-1 efflux by human ABCB1 transporter | P08183 | CCRF-Adr cells, flow cytometry | inhibition, % at 6.6 µM | 190,000 compounds, 0.067% hits | AID 1326; in the data active = inhibition above about 40%;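 also: 0% = vehicle and 100% = reference inhibitor; higher value means more JC-1 retained so stronger ABCB1 efflux block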
Target sequence (P08183 whole entry, looked up): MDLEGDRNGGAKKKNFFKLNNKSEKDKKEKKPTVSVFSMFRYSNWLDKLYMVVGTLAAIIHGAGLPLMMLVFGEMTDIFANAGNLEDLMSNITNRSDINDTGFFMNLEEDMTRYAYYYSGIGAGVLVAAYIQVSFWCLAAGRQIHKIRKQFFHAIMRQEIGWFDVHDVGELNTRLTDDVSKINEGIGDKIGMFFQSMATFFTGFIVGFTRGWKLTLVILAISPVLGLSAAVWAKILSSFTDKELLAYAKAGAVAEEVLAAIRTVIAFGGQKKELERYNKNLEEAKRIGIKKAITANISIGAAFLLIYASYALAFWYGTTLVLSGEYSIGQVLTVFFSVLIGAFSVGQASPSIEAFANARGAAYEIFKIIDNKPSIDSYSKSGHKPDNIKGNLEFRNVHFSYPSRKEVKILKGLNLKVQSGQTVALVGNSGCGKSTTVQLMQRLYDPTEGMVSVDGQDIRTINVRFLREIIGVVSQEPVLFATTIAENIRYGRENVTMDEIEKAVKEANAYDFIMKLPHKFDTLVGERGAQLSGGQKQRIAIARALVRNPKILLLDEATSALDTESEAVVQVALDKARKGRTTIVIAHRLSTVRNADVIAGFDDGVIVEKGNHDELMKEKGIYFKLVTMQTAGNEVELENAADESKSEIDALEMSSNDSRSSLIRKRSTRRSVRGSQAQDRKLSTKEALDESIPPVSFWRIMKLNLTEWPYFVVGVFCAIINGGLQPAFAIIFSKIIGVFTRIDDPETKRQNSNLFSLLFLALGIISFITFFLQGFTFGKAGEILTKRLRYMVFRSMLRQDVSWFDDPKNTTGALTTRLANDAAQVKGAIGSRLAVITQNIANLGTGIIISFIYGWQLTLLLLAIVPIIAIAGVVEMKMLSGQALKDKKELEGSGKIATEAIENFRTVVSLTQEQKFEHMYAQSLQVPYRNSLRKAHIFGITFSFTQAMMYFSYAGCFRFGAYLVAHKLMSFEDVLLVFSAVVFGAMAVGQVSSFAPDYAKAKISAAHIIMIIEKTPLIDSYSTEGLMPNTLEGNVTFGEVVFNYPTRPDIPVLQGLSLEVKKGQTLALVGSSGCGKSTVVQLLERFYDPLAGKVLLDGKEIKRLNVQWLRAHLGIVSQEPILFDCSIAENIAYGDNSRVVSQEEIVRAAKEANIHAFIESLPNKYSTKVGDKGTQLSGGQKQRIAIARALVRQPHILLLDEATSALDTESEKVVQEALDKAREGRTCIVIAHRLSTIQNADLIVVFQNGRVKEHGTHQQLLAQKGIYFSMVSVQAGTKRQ
GRK2 inh confirm: human GRK2 inhibition confirmation, cherry pick 1; 2,000 compounds, 4% hits; aptamer displacement, % at 10 µM; shares compounds with GRK2 aptamer HTS; bead-bound GRK2, FAM-aptamer displacement, flow cytometry;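 active = aptamer displacement above 40%, near three times the noise of non-fluorescent compounds, on plates passing quality checks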;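 also: negative values mostly reflect intrinsic compound fluorescence rather than true enhancement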
Aptamer quench 1: quenches fluorescent RNA aptamer, GRK2 hit artifact; shares compounds with GRK2 aptamer HTS; Fluorescent RNA aptamer beads, quenching, flow cytometry; hits give high values; fluorescence change (kMESF span), kMESF (concentration not given with the values); 110 tested, under 10 active; AID 504521;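 active = compounds whose bead fluorescence drops by more than 37 kMESF across the dose range, marking them as dye quenchers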
Aptamer quench SP: aptamer fluorescence quenching in GRK2 counter-screen | Carboxyfluorescein RNA aptamer on beads, flow cytometry quenching; hits give low values | 2,000 tested, under 10 active | shares compounds with GRK2 aptamer HTS | fluorescence response (% of DMSO), % at 10 µM;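 active = compounds that quench the bead-bound fluorescent RNA probe, cutting fluorescence to under half of the solvent control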;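 also: counterscreen run without GRK2 so only probe quenching by compound is measured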
GRK2 confirm 2: human GRK2 inhibition confirmation, cherry pick 2 | shares compounds with GRK2 aptamer HTS | bead-bound GRK2, FAM-aptamer displacement, flow cytometry | inhibition of aptamer binding, % at 10 µM | 360 tested, under 10 active;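 active = inhibition of aptamer binding above 40%, about triple the noise seen with nonglowing compounds, on plates passing quality control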;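 also: negative values mostly come from compounds that fluoresce themselves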
FAM quench CP2: aptamer fluorescence quenching in GRK2 counter-screen; shares compounds with GRK2 aptamer HTS; AID 588494; 360 tested, under 10 active; carboxyfluorescein RNA aptamer beads, flow cytometry quenching; hits give low values; fluorescence response vs DMSO, % at 10 µM;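 active = response vs DMSO under 50%, meaning signal dropped by over half, treated as fluorescence quencher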;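 also: labelled aptamer on streptavidin beads without GRK2 as a quench counter-screen; 100% = bead fluorescence of DMSO wells and lower means quenching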
FAM quench PS1: aptamer fluorescence quenching in GRK2 powder counter-screen; fluorescence ratio to DMSO, % at 11.1 µM; 35 tested, under 10 active; shares compounds with GRK2 aptamer HTS; AID 588496; Bead-bound FAM RNA aptamer fluorescence quenching, flow cytometry; hits give low values;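 active = compounds that dim the fluorescent label, raw bead signal shifting by over 33 units between lowest and highest dose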
* marks the source's active call; other numbers are inactive results; · = not tested or not shown. The list is not random: actives were taken first. Their share in the collection is about 0.99%.

SMILES	DDE Tn6 FP inh	DDE Tn7 FP inh	GRK2 aptamer HTS	Insulin prom up	ABCG2 block	ABCB1 block	GRK2 inh confirm	Aptamer quench SP	others
Cc1ccc(C)c(NC(=S)NC(=O)c2cncc(Br)c2)c1	0.6	-6.8	79.0*	·	·	·	-1.9	95.8
COc1cccc(CNC(=O)[C@H]2CCCN2C(=O)[C@H]2CCCN2)c1	0.2	5.1	·	·	·	·	·	·
COC(=O)c1cc(Br)c(=O)n(CCN2CCOCC2)c1	0.9	-6.5	0.0	0.25	0.7	0.2	·	·
Cc1cccc(NC(=O)CCS(=O)(=O)c2ccc(Cl)cc2)c1	0.9	-3.5	3.0	·	·	·	·	·	GRK2 confirm 2=0.0;FAM quench CP2=100.0
CCOC(=O)C1CCN(C(=O)C(=O)c2cn(CC(=O)N3CCCCCC3)c3ccccc23)CC1	8.6	-2.5	42.0*	·	·	·	·	·	GRK2 confirm 2=-15.7;FAM quench CP2=103.0
CSc1nc2sc3c(c2c(=O)n1C)CCCC3	-2.5	0.0	2.0	0.65	3.8	0.2	·	·
O=C1CC(=O)NC(SCC(=O)Nc2ccccc2[N+](=O)[O-])=N1	-2.0	-2.3	43.0*	·	·	·	·	107.0
Cc1ccc2[nH]c(CNC(=O)C3CCCCC3)cc2c1	-8.6	4.6	60.0*	·	·	·	5.9	101.4
O=[N+]([O-])c1cccc(OC[C@@H](O)CN2CCC(C(O)(c3ccccc3)c3ccccc3)CC2)c1	0.4	-2.7	·	·	·	·	·	·
COC(=O)[C@@]12C[C@@H](CC(=O)NCc3cccc4ccccc34)C(=O)N(Cc3ccco3)C1=CCC(C)(C)C2	-6.4	-6.9	·	·	·	·	·	·
CCn1c(Cc2cccs2)nnc1SCC(=O)Nc1ccc(Cl)cc1C	5.3	4.8	·	·	·	·	·	·
CCOC(=O)CC[C@@]1(C(=O)OCC)C[C@@H](CC(=O)N2CCN(C(=O)c3ccco3)CC2)C(=O)N2CCCC=C21	-2.2	-3.7	·	·	·	·	·	·
COc1cc(/C=C2\C(=N)N3N=C(S(C)(=O)=O)SC3=NC2=O)ccc1OS(=O)(=O)c1ccccc1	·	·	0.0	·	·	·	·	·
Nc1c(C(=O)NCC(O)c2ccccc2)cnn1-c1ccccc1 (centres undefined)	-1.7	3.2	·	·	·	·	·	·
CC(C)(C)N(Cc1cn(Cc2ccccc2)nn1)S(=O)(=O)c1ccc(N2CCCCC2)cc1Br	-3.8	1.0	·	·	·	·	·	·
Cc1cc(N2CCN(CCO)CC2)n2nc(C)nc2n1	-2.9	-1.6	·	·	·	·	·	·
CN1C/C(=C/c2ccccc2)N2C(=O)C[C@@H](c3ccccc3)N=C12	-5.9	0.5	·	·	·	·	·	·
CC1(C)CC(=O)C(C(C2=C(O)CC(C)(C)CC2=O)c2ccco2)C(=O)C1 (centres undefined)	-0.5	-0.5	94.0*	-0.36	-2.8	-0.4	-0.5	103.8
CC1=C(/C=C/C(C)=C/C=C/C(C)=C/CO)C(C)(C)CCC1	-8.9	-0.7	86.0*	·	·	·	4.7	101.6
CCOc1ccc2nc(NC3=NC(c4ccc(OC)cc4)CC(=O)N3)nc(C)c2c1 (centres undefined)	4.9	-5.5	38.0	2.16	1.3	0.3	-25.2	106.8
O=C(NC1CCCC1)c1ccc(COc2ccccc2)o1	-10.1	-0.3	·	·	·	·	·	·
O=S1(=O)c2ccc(Br)cc2OC[C@@H](c2ccccc2)N1Cc1cn(CCC2OCCO2)nn1	-5.6	-1.3	·	·	·	·	·	·
CCSc1nc2sc3c(c2c(=O)n1CC)CCC3	-9.8	-1.3	3.0	·	·	·	·	·	GRK2 confirm 2=16.1;FAM quench CP2=99.0
CN(C(=O)c1ccc(N2CCCCC2)c([N+](=O)[O-])c1)C1CCS(=O)(=O)C1 (centres undefined)	-2.7	1.3	21.0	·	·	·	-3.1	104.8
O=C(NC(=S)Nc1ccc2oc(-c3ccncc3)nc2c1)c1ccccc1F	0.9	0.4	40.0	-0.2	-0.2	-0.2	-14.3	99.7
SMILES	DDE Tn6 FP inh	DDE Tn7 FP inh	GRK2 aptamer HTS	Insulin prom up	ABCG2 block	ABCB1 block	GRK2 inh confirm	Aptamer quench SP	others
C=CCCC(=O)N[C@H]1CC[C@@]23CCCN2C(=O)CCC[C@H]3[C@H]1C	-3.1	-3.9	·	·	·	·	·	·
O=C(CSc1nnc(-c2ccccc2F)n1Cc1ccco1)Nc1ccccc1-c1ccccc1	7.5	-1.8	·	·	·	·	·	·
O=C(O)c1ccc(-n2cccc2/C=C2/NC(=O)N(c3ccccc3)C2=O)cc1	-1.6	-1.2	73.0*	-0.26	·	·	36.0	94.4
Cc1cccn2c(=O)c3cc(C(=O)NCCN4CCOCC4)c(=N)n(CCN4CCOCC4)c3nc12	8.5	1.1	41.0*	·	·	·	-1.3	97.0
Cc1cccc(C)c1NC(=O)C1CCN(c2ncccn2)CC1	0.8	-2.2	·	·	·	·	·	·
O=S1(=O)c2c(NCc3ccco3)cccc2Oc2ccccc2CN1Cc1cn(Cc2ccc(C(F)(F)F)cc2)nn1	4.9	-3.2	·	·	·	·	·	·
CN(Cc1ccccc1)C(=O)OCc1cn(Cc2cccc(F)c2F)nn1	-0.9	-1.2	·	·	·	·	·	·
C/C(=N\OCc1ccccc1C#N)c1cc2ccccc2o1	3.9	-4.0	47.0*	-0.99	7.2	0.8	-10.7	99.6
Cc1cccc(N2CCN(C(=O)CCS(=O)(=O)c3ccc(Br)cc3)CC2C)c1 (centres undefined)	-4.5	1.6	78.0*	0.37	2.4	0.9	57.2*	102.4	Aptamer quench 1=10.3;FAM quench PS1=100.0
COc1ccc(Cl)cc1Nc1nc(C)nc2c1oc1ccccc12	3.3	0.5	0.0	·	·	·	·	·
O=C(CSc1nnc(-c2ccco2)n1-c1ccc(Cl)cc1)Nc1ccc(S(=O)(=O)Nc2nccs2)cc1	-2.4	-7.7	·	·	·	·	·	·
Cc1nc(Oc2cccc(Cl)c2)c2oc3ccccc3c2n1	6.9	-1.0	41.0*	-0.19	1.0	0.1	0.1	99.1
Cc1cc(/C=N\NC(=O)COc2cccc3cccnc23)c(C)n1-c1ccccc1	-4.2	3.0	0.0	-0.15	14.8	1.6	·	·
O=C(COC(=O)COc1ccccc1[N+](=O)[O-])NCc1ccc2c(c1)OCO2	-0.3	-10.1	43.0*	·	·	·	2.1	96.0
